CYP2C9 activ: increases human cytochrome P450 2C9 activity. P11712. recombinant CYP2C9, luciferin-H conversion, luminescence; hits give high values; factor 1 = untreated enzyme, 0 = blocked. activation factor at 5 µM. 96,000 tested, 1.4% active. AID 1024;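 active means activation factor of 2 or more for CYP2C9 at a 5 µM dose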;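 further: 0 = sulfaphenazole-blocked wells and 1 = vehicle-only wells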
Target sequence (P11712 whole entry, looked up): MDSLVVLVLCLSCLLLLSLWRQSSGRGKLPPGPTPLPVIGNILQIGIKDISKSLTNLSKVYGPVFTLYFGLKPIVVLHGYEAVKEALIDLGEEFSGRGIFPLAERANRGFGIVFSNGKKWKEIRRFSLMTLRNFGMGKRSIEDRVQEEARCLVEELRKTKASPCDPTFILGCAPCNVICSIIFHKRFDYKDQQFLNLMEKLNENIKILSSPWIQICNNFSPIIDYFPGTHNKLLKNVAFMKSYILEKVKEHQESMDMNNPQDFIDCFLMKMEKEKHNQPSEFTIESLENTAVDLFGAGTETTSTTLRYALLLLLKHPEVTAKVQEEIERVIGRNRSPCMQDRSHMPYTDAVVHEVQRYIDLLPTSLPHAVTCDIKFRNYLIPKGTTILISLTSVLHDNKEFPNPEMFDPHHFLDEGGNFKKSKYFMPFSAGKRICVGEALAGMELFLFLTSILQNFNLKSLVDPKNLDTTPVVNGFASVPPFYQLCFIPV
Ecoli tolC: E. coli tolC mutant growth inhibition; E. coli BW25113 tolC mutant growth, OD615; growth inhibition, % at 10 µM (by protocol); 65,000 tested, 2.2% active; AID 573;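 active means growth inhibition at or above a cutoff equal to the mean over every tested compound plus 3 SD, cut at about 60% in these data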;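 further: growth measured after 20 h incubation at 37 °C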
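Test system – E. coli BW25113 ΔtolC::kan, tolC deletion mutant strain · Detection – OD at 615 nm · Buffer or medium – LB with kanamycin 50 µg/mL · Times – 20 h compound exposure of bacteria at 37 °C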
CYP2C9 inh: blocks human cytochrome P450 2C9. inhibition, % at 5 µM. 96,000 tested, 20% active. P11712. CYP2C9 Supersomes, luciferin-H conversion, luminescence. AID 777;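 active means blocking of liver enzyme CYP2C9 beyond about 50% at 5 µM, limit read from the data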
CYP2C19 act: increases human CYP2C19 enzyme activity; 96,000 tested, under 10 active; P33261; activation factor at 5 µM; recombinant CYP2C19, luciferin-H EGE luminescence; hits give high values; 0 = fully inhibited enzyme, 1 = untreated enzyme;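 active means activation factor of at least 2 at 5 µM in the primary screen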;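 further: 0 = wells with 2.5 mM tranylcypromine and 1 = vehicle-only wells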
E coli WT exp: blocks growth of wild type E. coli BW25113. 98,000 tested, 0.15% active. OD600 absorbance. growth inhibition, % at 100 µM;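 active means growth inhibition above about 50% at one test dose, limit read from the data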;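 further: growth measured after 20 h incubation at 37 °C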
CYP2C19 inh: inhibitors of human CYP2C19 | 96,000 tested, 21% active | CYP2C19 Supersomes, luciferin-H EGE luminescence, 30 min | inhibition, % at 5 µM;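 active means CYP2C19 inhibition above a set limit at 5 µM in the primary screen, cut at about 50% in these data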;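 further: plate controls were negative control wells for no effect and 2.5 mM tranylcypromine positive control for full effect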
Active calls of the source: *. A selection: hits, their analogues and other compounds. The true share with any hit is near 29%.

Results for CCn1c(O)c(C=NC2CCCC2)sc1=S ?
CYP2C9 activ: 0.5; CYP2C9 inh: 51*; CYP2C19 act: 0.3; E coli WT exp: 3; CYP2C19 inh: 69*

What do the screens show for `CCOC(=O)C1CSc2[nH]c(=O)sc2C1c1ccccc1` (stereo unspecified)?
CYP2C9 activ: 0.4; Ecoli tolC: 3; CYP2C9 inh: 62*; CYP2C19 act: 0.2; E coli WT exp: -4; CYP2C19 inh: 81*

Results for N#Cc1ccc(COc2ccc(CCO)cc2-n2nc3ccccc3n2)cc1 ?
CYP2C9 activ: 0.1; Ecoli tolC: 23; CYP2C9 inh: 89*; CYP2C19 act: 0.5; E coli WT exp: -14; CYP2C19 inh: 53*

Results for CCCOc1ccc(N2C(=O)CC(N(CCc3ccc(OC)cc3)C(=O)c3cccc(F)c3)C2=O)cc1 (stereo unspecified) ?
CYP2C9 activ: 0.4; CYP2C9 inh: 58*; CYP2C19 act: 0.4; E coli WT exp: -15; CYP2C19 inh: 62*

What do the screens show for `CC(C)OC(=O)CSc1nnc(-c2ccc(O)cc2)n1Cc1ccccc1`?
CYP2C9 activ: 0.6; Ecoli tolC: 2; CYP2C9 inh: 37; CYP2C19 act: 0.4; E coli WT exp: 6; CYP2C19 inh: 64*

What do the screens show for `O=C(Nc1ccccc1C(=O)N1CCOCC1)c1ccc(F)cc1`?
CYP2C9 activ: 1; CYP2C9 inh: -4; CYP2C19 act: 1; E coli WT exp: 2; CYP2C19 inh: 1

What do the screens show for `Cc1ccc(S(=O)(=O)c2nc(N3CCOCC3)sc2Cl)cc1`?
CYP2C9 activ: 0.9; Ecoli tolC: 0; CYP2C9 inh: 6; CYP2C19 act: 0.6; E coli WT exp: 15; CYP2C19 inh: 36

What do the screens show for `COC(=O)C1=C(C)NC2=C(C(=O)CC(C)(C)C2)C1c1cn(Cc2ccc(Br)cc2)nc1-c1ccccc1` (stereo unspecified)?
CYP2C9 activ: 0.3; CYP2C9 inh: 71*; CYP2C19 act: 0.7; E coli WT exp: -13; CYP2C19 inh: 35

How did Cc1cc(=O)oc2cc(OCC(=O)OCC(=O)NCc3ccc4c(c3)OCO4)ccc12 do in these assays?
CYP2C9 activ: 1.6; Ecoli tolC: -18; CYP2C9 inh: -63; CYP2C19 act: 0.6; E coli WT exp: 5; CYP2C19 inh: 39

Results for COCc1nnc(SCC(=O)NCc2ccccc2)n1-c1ccccc1 ?
CYP2C9 activ: 0.9; Ecoli tolC: -9; CYP2C9 inh: 14; CYP2C19 act: 0.6; E coli WT exp: -1; CYP2C19 inh: 44

What do the screens show for `O=C(CSc1nc2ccccc2[nH]1)Nc1ccc(F)cc1`?
CYP2C9 activ: 0.2; Ecoli tolC: 22; CYP2C9 inh: 84*; CYP2C19 act: 0.1; E coli WT exp: 31; CYP2C19 inh: 94*

What do the screens show for `CCOC(=O)C1CCCN(C(=O)c2sc3nc(-c4ccc(F)cc4)cn3c2C)C1` (stereo unspecified)?
CYP2C9 activ: 0.7; Ecoli tolC: 25; CYP2C9 inh: 28; CYP2C19 act: 0.8; E coli WT exp: 6; CYP2C19 inh: 21

What do the screens show for `COC(=O)c1cccc(C(=O)Nc2ccc(C)cc2)n1`?
CYP2C9 activ: 0.9; Ecoli tolC: 44; CYP2C9 inh: 13; CYP2C19 act: 0.8; E coli WT exp: 5; CYP2C19 inh: 24

What do the screens show for `CCS(=O)(=O)c1ccc(C(=O)Nc2cccc(Cl)c2)c(Cl)c1Cl`?
CYP2C9 activ: 1.3; CYP2C9 inh: -30; CYP2C19 act: 1; E coli WT exp: -14; CYP2C19 inh: 0

How did CCOC(=O)C1CCN(S(=O)(=O)Cc2ccccc2)CC1 do in these assays?
CYP2C9 activ: 0.3; Ecoli tolC: 1; CYP2C9 inh: 69*; CYP2C19 act: 0.6; E coli WT exp: 4; CYP2C19 inh: 45

Results for C=CCC(Nc1ccco1)c1ccccc1 (stereo unspecified) ?
CYP2C9 activ: 1.1; Ecoli tolC: -13; CYP2C9 inh: -10; CYP2C19 act: 1.1; E coli WT exp: 17; CYP2C19 inh: -10

What do the screens show for `CCOC(=O)/C(C#N)=C\c1cc(C)n(-c2ccccc2)c1C`?
CYP2C9 activ: 0.8; CYP2C9 inh: 22; CYP2C19 act: 0.8; E coli WT exp: -6; CYP2C19 inh: 21

How did COc1ccc(C2=NN(C(=O)CSc3cn(C)c4ccccc34)C(c3ccc(OC)cc3)C2)cc1 (stereo unspecified) do in these assays?
CYP2C9 activ: 0.4; CYP2C9 inh: 62*; CYP2C19 act: 0.5; E coli WT exp: -10; CYP2C19 inh: 50*

What do the screens show for `CN1CCc2c(sc3ncn4nc(-c5ccccc5O)nc4c23)C1`?
CYP2C9 activ: 0.6; Ecoli tolC: 6; CYP2C9 inh: 36; CYP2C19 act: 0.8; E coli WT exp: -1; CYP2C19 inh: 20

Results for O=C(Cn1cc(C(=O)c2cccs2)c2ccccc21)NCc1ccc2c(c1)OCO2 ?
CYP2C9 activ: 0.3; Ecoli tolC: 36; CYP2C9 inh: 73*; CYP2C19 act: 0.4; E coli WT exp: -18; CYP2C19 inh: 64*

How did O=C(CN1CCc2ccccc21)Nc1ccc2c(c1)OCO2 do in these assays?
CYP2C9 activ: 0.8; Ecoli tolC: 1; CYP2C9 inh: 20; CYP2C19 act: 0.6; E coli WT exp: 3; CYP2C19 inh: 43

Results for COCCOC(=O)c1[nH]c2c(c1C)C(=O)CC(c1cc(OC)ccc1OC)C2 (stereo unspecified) ?
CYP2C9 activ: 0.4; Ecoli tolC: -10; CYP2C9 inh: 59*; CYP2C19 act: 0.9; E coli WT exp: 0; CYP2C19 inh: 8

How did O=c1cc(C(Cl)(Cl)Cl)oc2c1ccc1ccccc12 do in these assays?
CYP2C9 activ: 0.4; CYP2C9 inh: 65*; CYP2C19 act: 0.4; E coli WT exp: 3; CYP2C19 inh: 56*

Results for CC1CCN(C(=O)CN2C(=O)C(C)(C)Oc3ccc(C(=O)NC4CCCC4)cc32)CC1 ?
CYP2C9 activ: 0.5; Ecoli tolC: 2; CYP2C9 inh: 49; CYP2C19 act: 0.9; E coli WT exp: 2; CYP2C19 inh: 14

Results for COc1ccc(/C=C2\CCc3ccccc3C2=O)cc1OC ?
CYP2C9 activ: 0.5; CYP2C9 inh: 53*; CYP2C19 act: 0.7; E coli WT exp: 3; CYP2C19 inh: 30

Results for O=C(C1CCC(CNS(=O)(=O)c2cccc3cccnc23)CC1)N1CCCC1 (stereo unspecified) ?
CYP2C9 activ: 1.3; Ecoli tolC: -6; CYP2C9 inh: -28; CYP2C19 act: 1.1; E coli WT exp: 6; CYP2C19 inh: -12

How did COC(=O)c1sc(N)c(C(=O)OC)c1CSc1nc2sc3c(c2c(=O)n1C)CCC3 do in these assays?
Ecoli tolC: 3

Results for CCCC(c1nnnn1Cc1ccco1)N1CCC(C(N)=O)CC1 (stereo unspecified) ?
CYP2C9 activ: 1.1; Ecoli tolC: -15; CYP2C9 inh: -9; CYP2C19 act: 0.9; E coli WT exp: 0; CYP2C19 inh: 5

Results for Cc1ccc(NC(=O)CC2S/C(=N/c3nccs3)N(C)C2=O)cc1C (stereo unspecified) ?
CYP2C9 activ: 0.2; CYP2C9 inh: 79*; CYP2C19 act: 0.1; E coli WT exp: -9; CYP2C19 inh: 86*
